ARFGAP1 inh: rat ARFGAP1 inhibition | Arfgap1-stimulated ARF1 GTP hydrolysis, GDP FP detection | inhibition, % at 16.5 µM | 0.26% of 360,000 active | AID 651572;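 active = inhibition above a per-plate limit, mean inhibition of low control wells plus 3 SD, cut at about 25% in these data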;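 also: 0% = DMSO wells with enzyme and 100% = wells lacking Arfgap1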
Target sequence (Q62848 1-136 limits assumed): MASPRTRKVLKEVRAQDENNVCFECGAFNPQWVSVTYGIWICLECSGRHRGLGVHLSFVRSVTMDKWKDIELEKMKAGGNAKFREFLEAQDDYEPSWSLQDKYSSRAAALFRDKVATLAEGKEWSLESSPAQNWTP
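Material: rat Arfgap1 catalytic domain, aa 1-136; also added: human ARF1(Δ1-17)-GTP substrate; compound dosing: one concentration, 16.5 µM, DMSO 1.26%; incubation: GTP hydrolysis reaction 2 h at 25 °C; measured by: Tracer-displacement fluorescence polarization with EDTA stop, 620/688 nm; evaluation: % inhibition from polarization; repeats: one replicate per compound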
esBAF inh: blocks esBAF chromatin remodeling in mouse ES cells. reporter increase, % at 12.5 µM. 2% of 350,000 active. Bmi1-luciferase knock-in reporter, 24 h; 100% = twice the neutral-well signal; in the data active = activation above about 40%;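 also: 0% = median of the plate's neutral control wells and 100% = double that signal; a rise in the Bmi1 reporter signal indicates esBAF inhibition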
ASAP1 GAP inh: blocks human ASAP1-stimulated Arf1 GTP hydrolysis; Q9ULH1; GDP FP detection; inhibition, % at 16.5 µM; 0.19% of 360,000 active; in the data active = inhibition above about 25%;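 also: 0% = vehicle with enzyme and substrate and 100% = no enzyme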
Target sequence (Q9ULH1 325-724 limits assumed): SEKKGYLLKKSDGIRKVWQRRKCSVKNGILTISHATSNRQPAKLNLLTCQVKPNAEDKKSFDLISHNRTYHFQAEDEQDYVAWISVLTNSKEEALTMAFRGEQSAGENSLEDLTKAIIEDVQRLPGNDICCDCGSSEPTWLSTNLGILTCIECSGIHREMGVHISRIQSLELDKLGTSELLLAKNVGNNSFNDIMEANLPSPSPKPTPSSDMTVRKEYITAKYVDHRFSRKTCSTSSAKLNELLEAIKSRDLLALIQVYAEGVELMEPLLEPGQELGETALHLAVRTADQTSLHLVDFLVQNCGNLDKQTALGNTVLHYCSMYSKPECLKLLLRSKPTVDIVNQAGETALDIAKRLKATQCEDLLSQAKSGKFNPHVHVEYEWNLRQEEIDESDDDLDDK
SMARCA2 activ: SMARCA2 function activation, primary screen | MG213 cells, MMTV-luciferase reporter, dexamethasone, overnight | activation, % at 9.1 µM | AID 652017 | 1% of 370,000 active; in the data active = activation above about 7.8%;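 also: 0% = vehicle wells and 100% = reference activator wells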
Starred values were filed as active, the others as inactive. Sampled rows, rich in hits. Any-hit rate of the full collection: about 2.6%.

`Cc1ccc2nc(-c3ccc(NC(=O)CN4C(=O)c5ccccc5C4=O)cc3)sc2c1` gave ARFGAP1 inh 21, ASAP1 GAP inh 17 and SMARCA2 activ 16*.
Screening O=C(NCCc1cccs1)C1CC(c2ccccc2[N+](=O)[O-])=NO1 (configuration not stated) returned ARFGAP1 inh 7, esBAF inh 66*, ASAP1 GAP inh 5 and SMARCA2 activ 7.
CCNc1nc(N)c(C(=O)c2ccc(Cl)s2)s1 was read as ARFGAP1 inh 4, esBAF inh 43*, ASAP1 GAP inh 0 and SMARCA2 activ 4.
CCN(CC)S(=O)(=O)c1ccc(NC(=O)CNC2CCCCC2)cc1 was read as ARFGAP1 inh 5, esBAF inh -5, ASAP1 GAP inh -2 and SMARCA2 activ -4.
Screening CCC(=O)Nc1ccc2c(c1)C(=O)N(C)C[C@H](OC)[C@@H](C)CN(Cc1cncnc1)[C@H](C)CO2 returned esBAF inh 3.
For C/C(=N\NC(=O)c1ccc(O)cc1)c1cccc(NC(=O)c2ccc(Cl)cc2)c1 the results were ARFGAP1 inh 0, esBAF inh 52*, ASAP1 GAP inh 8 and SMARCA2 activ -1.
`COc1ccc(S(=O)(=O)Nc2ccc3c(c2)CC(=O)N([C@H](C)CO)C[C@@H](C)[C@@H](CN(C)Cc2ccc(Oc4ccccc4)cc2)O3)cc1` gave esBAF inh 0.
Screening C[C@@H]1CN([C@@H](C)CO)C(=O)c2cccc(NS(=O)(=O)c3cccs3)c2O[C@H]1CN(C)Cc1ccc(Oc2ccccc2)cc1 returned esBAF inh 0.
Screening CC(=O)Nc1ccc(SCC(=O)Nc2ccccc2-c2ccccc2)cc1 returned ARFGAP1 inh 0, ASAP1 GAP inh -3 and SMARCA2 activ -2.
Screening Cc1ccc(-c2nc3ccc(Cl)cn3c2Cc2cccc(F)c2)cc1 returned ARFGAP1 inh 4, esBAF inh 50*, ASAP1 GAP inh -8 and SMARCA2 activ 2.
`Cc1ccc2c(COC(=O)c3ccccc3Br)cc(=O)oc2c1` gave ARFGAP1 inh -12, esBAF inh 54*, ASAP1 GAP inh -13 and SMARCA2 activ 3.
`COC(=O)c1ccc(NC(=O)c2cc3sccc3n2C)cc1` gave ARFGAP1 inh 2, esBAF inh 55*, ASAP1 GAP inh 7 and SMARCA2 activ 6.
For CC1CCCCN1C(=O)CSc1nnc(-c2ccc(Cl)s2)o1 (configuration not stated) the results were ARFGAP1 inh 2, esBAF inh 63*, ASAP1 GAP inh 1 and SMARCA2 activ 3.
Cc1ccc(C(=O)Cn2cnc3ccccc3c2=O)cc1C was read as ARFGAP1 inh -4, esBAF inh 57*, ASAP1 GAP inh -9 and SMARCA2 activ 1.
For COc1ccc(C)cc1NC(=O)c1ccc2c(c1)OCO2 the results were ARFGAP1 inh 7, esBAF inh 11, ASAP1 GAP inh 3 and SMARCA2 activ -1.
`Cc1ccc(S(=O)(=O)N(C)C[C@H]2OCCCC[C@H](C)Oc3ccc(NS(=O)(=O)c4ccc(F)cc4)cc3C(=O)N([C@@H](C)CO)C[C@H]2C)cc1` gave esBAF inh -3.
Screening O=S(=O)(N[C@@H]1CC[C@@H](CCn2cc(-c3ccc(F)cc3)nn2)O[C@H]1CO)c1ccccc1F returned esBAF inh -4.
Screening Cc1ccc(Cc2c(-c3ccc(Br)cc3)nc3ccc(Br)cn23)cc1 returned ARFGAP1 inh -15, esBAF inh 66*, ASAP1 GAP inh -3 and SMARCA2 activ 0.
Screening CSCc1ccc(C(=O)NCCSc2ccc(Br)cc2)cc1 returned ARFGAP1 inh -10, esBAF inh 48*, ASAP1 GAP inh 9 and SMARCA2 activ 2.
For Cc1ccc(NC(=O)Nc2ccccc2)nc1 the results were ARFGAP1 inh 6, ASAP1 GAP inh -1 and SMARCA2 activ 4.
`Cc1ccc(Nc2nc3ccccc3s2)cc1` gave ARFGAP1 inh 0, ASAP1 GAP inh 12 and SMARCA2 activ 6.
Screening O=C(Nc1nc(-c2ccccc2)cs1)c1cccnc1 returned ARFGAP1 inh 0, esBAF inh 28, ASAP1 GAP inh -2 and SMARCA2 activ -1.
`CCCCCOC(=O)c1ccc(OC(=O)c2cncc(Br)c2)cc1` gave ARFGAP1 inh 5, esBAF inh 105*, ASAP1 GAP inh 2 and SMARCA2 activ 1.
O=C(C[C@@H]1CC[C@@H](NC(=O)Cc2cccnc2)[C@@H](CO)O1)NCc1ccc2c(c1)OCO2 was read as esBAF inh -11.
For O=c1c2c3c(sc2nc2n1CCCCC2)CCCCC3 the results were esBAF inh 62*.
`COc1ccc(NC(=O)N(C)C[C@@H]2Oc3c(NS(=O)(=O)c4cn(C)cn4)cccc3C(=O)N([C@@H](C)CO)C[C@H]2C)cc1` gave esBAF inh 4.
O=C(C[C@@H]1CC[C@@H]2[C@H](COC[C@H](O)CN2C(=O)Nc2cc(Cl)cc(Cl)c2)O1)NCC1CC1 was read as esBAF inh 4.
`CCC(C)NC(=O)c1cc(-c2ccccc2O)on1` (configuration not stated) gave ARFGAP1 inh 12, esBAF inh 57*, ASAP1 GAP inh 0 and SMARCA2 activ 5.
For COc1ccc2c(c1)CC/C(=C\c1ccc(OC)c(Cn3cccn3)c1)C2=O the results were ARFGAP1 inh 7, esBAF inh 87*, ASAP1 GAP inh 14 and SMARCA2 activ -1.
`Cc1cccc(NC(=O)CN(C)S(=O)(=O)c2ccc(Cl)cc2)n1` gave ARFGAP1 inh -5, ASAP1 GAP inh -11 and SMARCA2 activ 1.
For O=C(Nc1ccc2nc(C3CC3)n(Cc3ccccc3)c(=O)c2c1)C1CC1 the results were ARFGAP1 inh 2, esBAF inh 67*, ASAP1 GAP inh 8 and SMARCA2 activ 2.
CN(C(=O)CSc1ncnc2sccc12)C1CCS(=O)(=O)C1 (configuration not stated) was read as ARFGAP1 inh -9, esBAF inh -1, ASAP1 GAP inh 10 and SMARCA2 activ -3.
COc1ccccc1NC(=O)c1oc2ccc(C)cc2c1C was read as ARFGAP1 inh 2, esBAF inh 48*, ASAP1 GAP inh -2 and SMARCA2 activ 2.
For O=C(Nc1ccc2nc(-c3ccc(Br)o3)[nH]c2c1)c1ccco1 the results were ARFGAP1 inh 1, esBAF inh 65*, ASAP1 GAP inh 5 and SMARCA2 activ 7.
O=Nc1c(O)c2ccccc2c2ccccc12 was read as ARFGAP1 inh -5, esBAF inh -62, ASAP1 GAP inh 5 and SMARCA2 activ -8.
Screening CO[C@@H]1CN(C)C(=O)c2cc(NC(=O)C3CCCCC3)ccc2OC[C@@H](C)NC[C@@H]1C returned esBAF inh -1.
`COC(=O)c1ccc(NN=Nc2ccc(C)cc2)cc1` gave ARFGAP1 inh 7, ASAP1 GAP inh 5 and SMARCA2 activ 2.

High-throughput results deposited in PubChem by several laboratories.
